Results collected from several papers.
pEC50, pIC50: −log10 of the molar value. In brackets after ≈: the same amount, converted by molar mass.

| Compound | organism | test | system | setting | measurement | value |
| --- | --- | --- | --- | --- | --- | --- |
| Cc1ccc2c(-c3ccnc(Nc4ccccc4)n3)c(-c3ccc(F)cc3)nn2n1 | Plasmodium berghei | parasite growth, luciferase | human | liver stage | pIC50 | 5.26 |
| N#Cc1ccc(/C=C/c2nc3ccccc3c(=O)n2-c2cccc(CC(=O)O)c2)cc1 | Enterococcus faecium | microbial growth, broth dilution | NCTC7171 | – | MIC | > 128 µg/mL |
| O=C(Nc1ccccc1-c1ccc(F)c(F)c1)c1nccnc1C(F)(F)F | Alternaria brassicicola | microbial growth | – | – | EC50 | 0.057 µg/mL |
| CNCCc1ccc(Oc2ccc(-c3noc(-c4ccc(O)cc4)n3)cc2)cc1.Cl | Enterococcus faecium | microbial growth, broth dilution | – | 24 h | MIC | 4 µg/mL |
| CC(C)Oc1c(NC(=O)c2ccc(NC(=O)c3ccc(NC(=O)[C@H](CC(N)=O)NC(=O)c4ccc(NC(=O)c5ccc(C#N)cn5)cc4)cc3)c(OC(C)C)c2O)ccc(C(=O)O)c1O | Citrobacter freundii | microbial growth | DSM30039 | – | MIC | 0.5 µg/mL (≈ 0.564 µM) |
| CC(C)=Cc1cccc2c1C(=NNc1ccc(S(N)(=O)=O)cc1)C(=O)N2 | Trypanosoma brucei | parasite growth | – | – | pEC50 | 7.50 |
| O=c1c2cnccc2nc(/C=C/c2ccc(F)cc2)n1-c1cccc(O)c1 | Enterococcus faecium | microbial growth, broth dilution | NCTC7171 | – | MIC | > 128 µg/mL |
| CNC(=O)c1cc(Oc2ccc(NC(=O)Nc3ccc(Cl)c(C(F)(F)F)c3)cc2)ccn1 | Plasmodium berghei | parasite growth, luciferase | human | liver stage | pIC50 | 5.85 |
| CCCCCCCCCC(=O)N[C@@H](Cc1c[nH]c2ccccc12)C(=O)N[C@H](CC(N)=O)C(=O)N[C@@H](CC(=O)O)C(=O)N[C@@H]1C(=O)NCC(=O)N[C@@H](CCCN)C(=O)N[C@@H](CC(=O)O)C(=O)N[C@H](C)C(=O)N[C@@H](CC(=O)O)C(=O)NCC(=O)N[C@H](CO)C(=O)N[C@@H]([C@H](C)CC(=O)O)C(=O)N[C@@H](CC(=O)c2ccccc2N)C(=O)O[C@@H]1C | Enterococcus faecium | microbial growth, broth dilution | – | 24 h | MIC | 2 µg/mL (≈ 1.23 µM) |
| N#Cc1ccc(/C=C/c2nc3ccccc3c(=O)n2-c2cccc(C(=O)NCCC(=O)O)c2)cc1 | Enterococcus faecium | microbial growth, broth dilution | NCTC7171 | – | MIC | > 128 µg/mL |
| CCN(Cc1cnc2nc(N)nc(N)c2n1)c1ccc(C(=O)N2CCC(C(=O)OC)CC2)cc1 | Trypanosoma brucei | parasite growth, resazurin | – | 10 µM, 72 h | inhibition | 31% |
| CCCCCCCCCCCCCC(O)CC(O)CO (stereo not drawn) | Candida albicans | microbial growth, broth dilution | ATCC90028 | – | IC50 | > 200 µg/mL |
| COc1cc2c(cc1Nc1nc(Nc3cccc(F)c3C(N)=O)c3cc[nH]c3n1)N(C(=O)CN1CCN(C(C)C)CC1)CC2 | Trypanosoma brucei | parasite growth | – | – | pEC50 | 6.70 |
| Cl.NCc1ccc(Oc2ccc(-c3noc(-c4ccc(O)cc4)n3)cc2)cc1 | Enterococcus faecium | microbial growth, broth dilution | – | 24 h | MIC | 4 µg/mL |
| O=C(O)c1cn(C2CC2)c2cc(N3CCNCC3)c(F)cc2c1=O | Mycobacterium intracellulare | microbial killing | ATCC23068 | – | MBC | 3 µM (≈ 0.994 µg/mL) |
| C=CCCCCCCCCCCCC(O)CC(O)CO (stereo not drawn) | Candida albicans | microbial growth, broth dilution | ATCC90028 | – | IC50 | > 200 µg/mL |
| CC(=O)Oc1ccc(-n2c(/C=C/c3ccc([N+](=O)[O-])cc3)nc3ccccc3c2=O)cc1 | Enterococcus faecium | microbial growth, broth dilution | NCTC7171 | – | MIC | 32 µg/mL (≈ 74.9 µM) |
| Cl.Oc1cccc2c1[nH]c1c(C3=CC4(O)CC/C=C\CCCCN5CCC3C3(CC6/C=C\CCCCN6C43)C5)nccc12 (single isomer, unassigned; (+)) | Mycobacterium intracellulare | microbial growth, resazurin | ATCC23068 | – | IC50 | 0.22 µg/mL |

| Compound | organism | test | system | setting | measurement | value |
| --- | --- | --- | --- | --- | --- | --- |
| Cl.NCCc1ccc(Oc2ccc(-c3noc(-c4ccc(O)cc4)n3)cc2)cc1 | Enterococcus faecium | microbial growth, broth dilution | – | 24 h | MIC | 4 µg/mL |
| NS(=O)(=O)c1ccc(NC=C2C(=O)Nc3ccc4ncsc4c32)cc1 | Trypanosoma brucei | parasite growth | – | – | pEC50 | 4.90 |
| N#Cc1ccc(/C=C/c2nc3ccccc3c(=O)n2-c2cccc(C(=O)NCc3cccnc3)c2)cc1 | Enterococcus faecium | microbial growth, broth dilution | NCTC7171 | – | MIC | > 128 µg/mL |
| O=C(O)c1ccc(-c2c[nH]c3ncc(-c4ccccc4)cc23)cc1C1CCCC1 | Plasmodium berghei | parasite growth, luciferase | human | liver stage | pIC50 | 5.92 |
| O=C(O)c1cn(C2CC2)c2cc(N3CCNCC3)c(F)cc2c1=O | Mycobacterium intracellulare | microbial growth | ATCC23068 | – | IC50 | 0.3 µg/mL |
| CS(=O)(=O)c1ccc(/C=C/c2nc3ccccc3c(=O)n2-c2cccc(C(=O)O)c2)cc1 | Enterococcus faecium | microbial growth, broth dilution | NCTC7171 | – | MIC | > 128 µg/mL |
| C[C@@H]1[C@H](O)[C@@H](C)/C=C/C=C/C=C/C=C/C=C/C=C/C=C/[C@H](O[C@@H]2O[C@H](C)[C@@H](O)[C@H](N)[C@@H]2O)C[C@@H]2O[C@](O)(C[C@@H](O)C[C@@H](O)[C@H](O)CC[C@@H](O)C[C@@H](O)CC(=O)O[C@H]1C)C[C@H](O)[C@H]2C(=O)O | Candida albicans | microbial growth | ATCC90028 | – | IC50 | 0.32 µg/mL |
| CC(=O)Nc1ccc(-c2nc(-c3ccc(Oc4ccccc4)cc3)no2)cc1 | Enterococcus faecium | microbial growth, broth dilution | – | 24 h | MIC | > 32 µg/mL |
| NS(=O)(=O)c1ccc(N/N=C2\C(=O)Nc3ccc(Cl)cc32)cc1 | Trypanosoma brucei | parasite growth | – | – | pEC50 | 5.80 |
| COc1ncccc1CNc1cccc(-n2c(/C=C/c3ccc(C#N)cc3)nc3ccccc3c2=O)c1 | Enterococcus faecium | microbial growth, broth dilution | NCTC7171 | – | MIC | > 128 µg/mL |
| CC1=C(C(=O)Nc2ccc3[nH]ncc3c2)C(c2ccc3ccccc3c2)CC(=O)N1 (stereo not drawn) | Trypanosoma brucei | parasite growth | – | – | pEC50 | 5.40 |
| O=C(O)c1cn(C2CC2)c2cc(N3CCNCC3)c(F)cc2c1=O | Mycobacterium intracellulare | microbial growth, resazurin | ATCC23068 | – | IC50 | 0.4 µg/mL |
| C[C@@H](Oc1cc(-n2cnc3ccc(OCC4CCN(C)CC4)cc32)sc1C(N)=O)c1ccccc1C(F)(F)F | Trypanosoma brucei | parasite growth | – | – | pEC50 | 7.80 |
| Cl.Oc1ccc(-c2nc(-c3ccc(Oc4ccc5c(c4)CNCC5)cc3)no2)cc1 | Enterococcus faecium | microbial growth, broth dilution | – | 24 h | MIC | 4 µg/mL |
| CS(=O)(=O)CCNCc1ccc(-c2ccc3ncnc(Nc4ccc(OCc5cccc(C(F)(F)F)c5)cc4)c3c2)o1 | Trypanosoma brucei | parasite growth | – | – | pEC50 | 5.70 |
| CS(=O)(=O)Nc1cccc(-n2c(/C=C/c3ccc(F)cc3)nc3ccccc3c2=O)c1 | Enterococcus faecium | microbial growth, broth dilution | NCTC7171 | – | MIC | > 128 µg/mL |
| COc1cc2ncn(-c3cc(O[C@H](C)c4ccccc4Cl)c(C(N)=O)s3)c2cc1OC | Plasmodium berghei | parasite growth, luciferase | human | liver stage | pIC50 | 5.15 |
| CN(c1ccc(NC(=O)Nc2c(Cl)cccc2Cl)cc1)c1ccnc(Nc2cccc(CS(C)(=O)=O)c2)n1 | Trypanosoma brucei | parasite growth | – | – | pEC50 | 5.10 |
